Ecoli tolC: E. coli tolC mutant growth inhibition; E. coli BW25113 tolC mutant growth, OD615; growth inhibition, % at 10 µM (by protocol); 2.2% of 65,000 active; AID 573;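 active = growth inhibition at or above a cutoff equal to the mean over every tested compound plus 3 SD, cut at about 60% in these data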;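 also: growth measured after 20 h incubation at 37 °C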
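Test system: tolC-deleted E. coli BW25113 | Medium: LB with kanamycin 50 µg/mL | Compound dosing: Single concentration, 10 µM final per compound | Schedule: 37 °C, 20 h exposure | Measured by: OD at 615 nm | Evaluation: Percent growth inhibition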
PostGolgi ctrl: yeast control strain growth, post-Golgi counter-screen | efflux-deficient yeast background strain, growth absorbance A615, 16 h | inhibition, % at 10 µM | 5% of 98,000 active | AID 738
PostGolgi yeast: growth inhibition of a yeast mutant, post-Golgi transport screen; post-Golgi transport phenotypic cell assay; inhibition, % at 10 µM; 0.9% of 98,000 active;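 also: yeast cells grown in 1536-well plates; yeast grown about 18 h at 30C before absorbance read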
HePTP inhibitor: inhibitors of human HePTP phosphatase; P35236; recombinant HePTP phosphatase activity, OD absorbance; inhibition, % at 20 µM; 0.64% of 110,000 active; in the data active = inhibition above about 50%;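 also: plate controls were vehicle for no effect and reference inhibitor for full effect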
Target sequence (P35236 whole entry, looked up): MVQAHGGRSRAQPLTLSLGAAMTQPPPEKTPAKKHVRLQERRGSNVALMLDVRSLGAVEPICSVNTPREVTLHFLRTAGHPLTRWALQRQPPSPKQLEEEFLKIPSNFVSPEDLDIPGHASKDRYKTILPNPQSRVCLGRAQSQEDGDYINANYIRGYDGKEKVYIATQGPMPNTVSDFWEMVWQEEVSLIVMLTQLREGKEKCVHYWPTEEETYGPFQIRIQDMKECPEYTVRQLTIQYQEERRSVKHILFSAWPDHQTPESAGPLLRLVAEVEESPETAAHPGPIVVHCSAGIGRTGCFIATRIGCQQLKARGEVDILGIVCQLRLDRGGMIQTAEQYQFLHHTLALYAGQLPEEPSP
E coli WT exp: E. coli BW25113 growth inhibition, expanded screen; 0.15% of 98,000 active; growth inhibition, % at 100 µM; OD600 absorbance;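 active = growth inhibition above about 50% at one test dose, limit read from the data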;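 also: growth measured after 20 h incubation at 37 °C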
PLAP act: activates human placental alkaline phosphatase. P05187. purified PLAP enzyme, luminescent substrate read-out; active compounds read high. activation fold at 20 µM. 1.2% of 96,000 active; in the data active = activation fold above about 2
An asterisk follows results filed as active. An excerpt weighted towards active compounds, which were near 5.5% of everything screened. Rule as the data show it, unless noted: active = inhibition above about 30%; inactive = the rest.

How did CC(C)Cn1c(N)c(C(=O)NCC2CCCO2)c2nc3ccccc3nc21 (stereo not given) do in these assays?
Ecoli tolC: 36; PostGolgi ctrl: 10; PostGolgi yeast: -3; HePTP inhibitor: 14; E coli WT exp: 11; PLAP act: 2*

How did Cc1nc(-c2ccccc2)sc1-c1nc(-c2cccs2)ncc1S(=O)(=O)c1ccccc1 do in these assays?
PostGolgi ctrl: 10; PostGolgi yeast: 9; E coli WT exp: -12; PLAP act: 1

How did COC(=O)c1ccccc1NC(=O)c1ccc(COc2cc(C)cc(C)c2)o1 do in these assays?
PostGolgi ctrl: 31*; PostGolgi yeast: 9; E coli WT exp: -24; PLAP act: 1.3

How did CC(=O)NC(C)C(=O)OCC(=O)c1ccc(Cl)s1 (stereo not given) do in these assays?
Ecoli tolC: -13; PostGolgi ctrl: 36*; PostGolgi yeast: 25; HePTP inhibitor: 0; E coli WT exp: -1; PLAP act: 0.9

Results for COc1ccccc1C(=O)Nc1cccc(-c2cn3ccsc3n2)c1 ?
Ecoli tolC: 25; PostGolgi ctrl: 38*; PostGolgi yeast: 2; HePTP inhibitor: -5; E coli WT exp: -5; PLAP act: 1.1

What do the screens show for `Fc1ccc(Nc2ncnc3sc4c(c23)CCC4)cc1`?
PostGolgi ctrl: 40*; PostGolgi yeast: -5; E coli WT exp: 5; PLAP act: 1.3

How did COc1cccc(NC(=O)c2ccc(CN3CCOCC3)cc2)c1 do in these assays?
Ecoli tolC: 3; PostGolgi ctrl: 10; PostGolgi yeast: 1; HePTP inhibitor: -4; E coli WT exp: 9; PLAP act: 0.9

Results for S=c1[nH]c2cc(Cl)ccc2s1 ?
PostGolgi ctrl: 15; PostGolgi yeast: 2; E coli WT exp: 53*; PLAP act: 0.9

Results for O=C(CCC(=O)N1CCN(S(=O)(=O)c2ccc(Cl)cc2)CC1)NC1CCCc2ccccc21 (stereo not given) ?
PostGolgi ctrl: 0; PostGolgi yeast: 14; E coli WT exp: -7; PLAP act: 1.2

What do the screens show for `COc1ccc(-c2cc(C(F)(F)F)nc(NCc3ccco3)n2)cc1OC`?
Ecoli tolC: 3; PostGolgi ctrl: 1; PostGolgi yeast: 0; HePTP inhibitor: 0; E coli WT exp: 1; PLAP act: 1.1

What do the screens show for `CCOC(=O)C1=C(C)N=c2s/c(=C\c3ccc(OC)cc3)c(=O)n2C1c1ccc(OC)cc1` (stereo not given)?
HePTP inhibitor: -11

How did CC(=O)Nc1cccc(C(=O)OC(C(=O)c2ccc(C)c(C)c2)c2ccccc2)c1 (stereo not given) do in these assays?
PostGolgi ctrl: 25; PostGolgi yeast: -2; E coli WT exp: -7; PLAP act: 0.9

Results for COc1ccc(Cc2nc(C(=O)Nc3ccc(Cl)cc3)cs2)cc1 ?
PostGolgi ctrl: 38*; PostGolgi yeast: 19; E coli WT exp: -13; PLAP act: 0.8

Results for COc1ccc(N2C(=O)CC(Nc3ccc(Cl)cc3)C2=O)cc1 (stereo not given) ?
HePTP inhibitor: -14

How did COc1cccc(C2C(C(=O)/C=C/c3ccccc3)=C(O)C(=O)N2CCCCCC(=O)O)c1 (stereo not given) do in these assays?
HePTP inhibitor: 5

Results for CC1CCN(CCOCCOc2ccccc2Br)CC1 ?
HePTP inhibitor: -1

Results for Cc1csc(/C(C#N)=C/c2ccccc2Cl)n1 ?
HePTP inhibitor: -5

Results for COc1cc(NC(=O)c2cc(C(F)(F)F)cc(C(F)(F)F)c2)c(OC)cc1NC(C)=O ?
HePTP inhibitor: -18

How did Cc1cccc(-n2ncc3c(NCc4cccs4)ncnc32)c1 do in these assays?
Ecoli tolC: 26; PostGolgi ctrl: 42*; PostGolgi yeast: 6; HePTP inhibitor: 6; E coli WT exp: -2; PLAP act: 0.8

How did Cc1cc(C)n2nc(SCc3nnc(SCc4ccccc4C)s3)nc2n1 do in these assays?
PostGolgi ctrl: 20; PostGolgi yeast: 14; E coli WT exp: -21; PLAP act: 1.5

What do the screens show for `CN(c1ccccc1C(=O)Nc1ccc(S(=O)(=O)N2CCCCC2)cc1)S(C)(=O)=O`?
Ecoli tolC: 100*; PostGolgi ctrl: 0; PostGolgi yeast: 0; HePTP inhibitor: -3; E coli WT exp: 9; PLAP act: 1.1

How did O=C(COc1ccc(Cl)cc1)Nc1nnc(-c2ccc3c(c2)CCCC3)o1 do in these assays?
Ecoli tolC: 100*; PostGolgi ctrl: 14; PostGolgi yeast: 12; HePTP inhibitor: -7; E coli WT exp: -8; PLAP act: 1.5

Results for COc1ccc(Cl)cc1NC1=C(Cl)C(=O)N(c2ccc(Br)cc2)C1=O ?
HePTP inhibitor: -3

Results for N#Cc1nc(COc2ccccc2)oc1N1CCN(Cc2ccccc2)CC1 ?
Ecoli tolC: 67*; PostGolgi ctrl: 6; PostGolgi yeast: -5; HePTP inhibitor: 8; E coli WT exp: -16; PLAP act: 1.3

Results for CCOC(=O)c1c(CN2CCOCC2)n(-c2ccccc2)c2cc(Br)c(OC)cc12 ?
PostGolgi ctrl: 54*; PostGolgi yeast: -1; E coli WT exp: -25; PLAP act: 1.7

What do the screens show for `O=C(c1cc(Cl)ccc1Cl)N(Cc1ccccc1)c1ccccn1`?
HePTP inhibitor: -4

How did CCOC(=O)c1c(CN2CCOCC2)n(-c2ccccc2)c2cc(Br)c(O)cc12 do in these assays?
PostGolgi ctrl: 41*; PostGolgi yeast: 6; E coli WT exp: -3; PLAP act: 1.4

Results for O=C(CSc1n[nH]c(-c2ccc(Cl)cc2Cl)n1)Nc1ccccn1 ?
PostGolgi ctrl: 33*; PostGolgi yeast: -3; E coli WT exp: -5; PLAP act: 1.7

How did COC(=O)c1c(NC(=O)Cn2nc(C(F)F)cc2C(F)F)sc(C)c1C do in these assays?
PostGolgi ctrl: 16; PostGolgi yeast: -5; E coli WT exp: -10; PLAP act: 0.9

What do the screens show for `COC(=O)CSc1nc2cc3c(cc2cc1C#N)OCO3`?
Ecoli tolC: -16; PostGolgi ctrl: -5; PostGolgi yeast: 20; HePTP inhibitor: 7; E coli WT exp: 9; PLAP act: 0.9

Results for COc1ccccc1NCC(O)Cn1c2ccccc2c2ccccc21 (stereo not given) ?
PostGolgi ctrl: 57*; PostGolgi yeast: 13; HePTP inhibitor: -16; E coli WT exp: -12; PLAP act: 0.8

What do the screens show for `CCCC1(C(=O)O)NC(c2cccc(OC)c2O)C2C(=O)N(c3ccccc3)C(=O)C21` (stereo not given)?
Ecoli tolC: -13; PostGolgi ctrl: 6; PostGolgi yeast: 1; HePTP inhibitor: 5; E coli WT exp: 5; PLAP act: 1.2

How did O=C(NCCCc1ccccc1)c1cc2ccccc2oc1=O do in these assays?
HePTP inhibitor: -27

What do the screens show for `Cc1cc(/C=C(/C#N)c2cccc(Cl)c2)c(C)n1C`?
PostGolgi ctrl: 43*; PostGolgi yeast: 0; E coli WT exp: -20; PLAP act: 1

Results for CCCC1=Nc2cc(C(=O)NCCCOCC)ccc2Sc2ccccc21 ?
PostGolgi ctrl: 21; PostGolgi yeast: 0; E coli WT exp: -1; PLAP act: 1.3

How did CS(=O)(=O)N1CCN(c2ccc([N+](=O)[O-])c(Sc3cccc4cccnc34)c2)CC1 do in these assays?
HePTP inhibitor: 4

How did Oc1c(CN2CCCCC2)cc(COCc2ccccc2)c2cccnc12 do in these assays?
Ecoli tolC: 100*; PostGolgi ctrl: 0; PostGolgi yeast: -3; HePTP inhibitor: 5; E coli WT exp: 30; PLAP act: 1.8
